# Legend:
# Format in all cases: functional
# Settings in all cases: for CC50: read-out: CD50 (the source's name)
# OVCAR-3 = experiment: Cytotoxicity against human OVCAR-3 cells by MTT assay
# Outline: (§1)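 MTT colorimetric read-out. The value is reported as CD50.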
# HepG2 = experiment: Cytotoxicity against human HepG2 cells by MTT assay; outline: as §1
# HeLa = experiment: Cytotoxicity against human HeLa cells by MTT assay; outline: as §1
Structure (SMILES),CC50 (OVCAR-3) [µM],CC50 (HepG2) [µM],CC50 (HeLa) [µM],Activity (OVCAR-3),Activity (HepG2),Activity (HeLa)
Cc1coc2c1C(=O)C(=O)c1c-2ccc2c1CCCC2(C)C [TANSHINONE IIA],9.52,26.5,8.5,,,
Cc1nc2c(o1)c1c3c(ccc1c1occ(C)c21)C(C)(C)CCC3 [NEOSALVIANEN],74.6,59.2,63.9,,,
C[C@H]1COC2=C1C(=O)C(=O)c1c2ccc2c1CCCC2(C)C [CRYPTOTANSHINONE],9.12,29.7,17.2,,,
CC(C)C1=Cc2ccc3c4c([nH]c(c24)C1=O)C(=O)CC3(C)C [SALVIADIONE],169,137,178,,,
Cc1nc2c3c(c4ccc5c(c4c2o1)CCCC5(C)C)OCC3C (stereo unspecified),126,121,108,,,
Cc1nc2c(o1)c1c(C)coc1c1ccc3c(c12)CCCC3(C)C [SALVIANEN],39.5,30.4,32.3,Dose-dependent effect,Dose-dependent effect,Dose-dependent effect

# Reference: ChEMBL document CHEMBL1141749, “Nitrogen-containing compounds from Salvia miltiorrhiza” (2005)
